The list is not random: actives were taken first. Their share in the collection is about 2.6%.
PRMT1 inh = inhibitors of human PRMT1 | Q99873 | AID 652257 | 370,000 compounds, 1.3% hits | inhibition, % at 2.79 µM | recombinant PRMT1, activity-based probe fluorescence polarization;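 active = inhibition above about 21% made by adding two undisclosed values, limit read from the data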
TCR CD3 inh = human TCR-CD3 binding inhibition | TAMRA-labeled TCR probe fluorescence, biochemical | inhibition, % at 9.4 µM | 360,000 compounds, 0.37% hits | AID 651800; in the data active = inhibition above about 19%;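 also: recombinant mutant TCR 2C K166C tagged with TAMRA read by polarization; 0% = receptor in buffer alone and 100% = receptor with positive control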
HTRA1 inhibitor = inhibitors of human serine peptidase HTRA1; Q92743; recombinant HTRA1, FP-rhodamine activity-based probe, fluorescence polarization; inhibition, % at 5.96 µM; 340,000 compounds, 0.5% hits; AID 504803; in the data active = inhibition above about 36%;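 also: 0% = enzyme with DMSO and 100% = wells lacking enzyme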
ABHD4 inh = inhibitors of mouse ABHD4; Q8VD66; purified mABHD4, FP-Rh probe fluorescence polarization; inhibition, % at 8.92 µM; 370,000 compounds, 0.54% hits; AID 720543;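 active = inhibition exceeding the mean over every tested compound plus 3 SD, cut at about 30% in these data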;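 also: 0% = plate median of compound wells and 100% = S159A mutant with DMSO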
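Material: mouse ABHD4 enzyme, wild type; Benchmarks: S159A mutant high control, sample median low control; Buffer or medium: HEPES pH 7.0, NaCl, Pluronic buffer; Signal: fluorescence polarization; Read-out: percent inhibition of probe binding, normalized to plate controls; Timing: pre-incubation 45 min, probe exposure 60 min, at 25 °C; Dosing: 8.92 µM, single dose.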
SIAE inh = blocks human sialic acid acetylesterase; Q9HAT2; SIAE FP-Rh probe binding, fluorescence polarization; inhibition, % at 9.66 µM; 370,000 compounds, 0.69% hits;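 active = inhibition above a cutoff: mean of compounds within the control limits plus 3 SD of those, cut at about 17% in these data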;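 also: 0% = plate median of compound wells and 100% = probe without SIAE protein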
Target sequence (Q9HAT2 whole entry, looked up): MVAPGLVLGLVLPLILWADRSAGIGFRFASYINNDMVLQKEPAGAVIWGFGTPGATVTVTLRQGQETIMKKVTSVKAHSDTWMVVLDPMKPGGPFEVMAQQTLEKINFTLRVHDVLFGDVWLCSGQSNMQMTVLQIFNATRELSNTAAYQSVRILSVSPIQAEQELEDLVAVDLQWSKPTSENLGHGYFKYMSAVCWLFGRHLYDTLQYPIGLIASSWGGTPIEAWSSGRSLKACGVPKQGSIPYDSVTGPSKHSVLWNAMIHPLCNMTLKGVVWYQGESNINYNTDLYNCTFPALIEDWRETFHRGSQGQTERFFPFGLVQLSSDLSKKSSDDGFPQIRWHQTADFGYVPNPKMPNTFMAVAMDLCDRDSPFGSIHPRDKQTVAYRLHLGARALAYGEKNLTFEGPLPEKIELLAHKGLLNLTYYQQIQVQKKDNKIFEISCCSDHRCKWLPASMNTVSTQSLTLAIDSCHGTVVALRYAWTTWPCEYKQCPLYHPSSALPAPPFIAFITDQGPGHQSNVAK
PRMT1 inh conf = confirmation of human PRMT1 inhibitors. shares compounds with PRMT1 inh. recombinant His-PRMT1, activity-based probe fluorescence polarization. inhibition, % at 2.79 µM. 3,300 compounds, 42% hits;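 active = mean inhibition across replicates above the hit cutoff derived for the earlier primary screen, cut at about 22% in these data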
Active calls of the source: *; · = not tested or not shown.

SMILES	PRMT1 inh	TCR CD3 inh	HTRA1 inhibitor	ABHD4 inh	SIAE inh	PRMT1 inh conf
O=C(NCc1ccncc1)C(=O)Nc1ccc2c(c1)OCO2	-1.8	5.6	5.6	-0.4	0.5	·
C[C@@H]1CN([C@@H](C)CO)C(=O)Cc2cc(NC(=O)Nc3cccc4ccccc34)ccc2O[C@@H]1CN(C)Cc1ccc(C(F)(F)F)cc1	1.9	11.0	-68.6	-45.5	-31.0	·
Cc1ccc(/C=C2\SC(=S)N(NS(=O)(=O)c3ccc(C)cc3)C2=O)cc1	0.3	8.1	-1.6	1.1	-10.1	·
CN(C)CCCn1c2c3ccccc3ccc2c2oc(=O)c3ccccc3c21	29.2*	0.1	-1.9	14.8	-14.8	0.8
COC(=O)[C@]12C[C@H](CC(=O)N3CCOCC3)C(=O)N(Cc3ccc4c(c3)OCO4)C1=C[C@H](C(C)(C)C)O[C@@H]2C	-2.0	4.1	·	3.4	-1.5	·
CC(=O)Nc1ccc(C2=NNC(=NCC3CCCO3)SC2)cc1 (stereo unspecified)	40.9*	-4.3	4.0	-3.1	-0.1	33.2*
CCCS(=O)(=O)c1c(S(=O)(=O)CCC)c2c(N)cccn2c1C(=O)c1ccc(F)cc1	25.6*	-12.6	2.9	2.7	3.0	6.8
CC#CC(=O)N1CCC(Oc2cccc(C(=O)NCc3ccccn3)c2)CC1	73.5*	9.4	2.1	-4.9	9.1	1.7
CCCN1CNC(=S)N(Cc2ccccc2)C1	-1.8	-3.7	4.2	7.5	-3.9	·
CCCOc1ccccc1NC(=O)/C=C/C(N)=O	58.9*	3.1	1.5	6.9	-3.5	35.7*
C[C@@H]1CN([C@@H](C)CO)C(=O)c2ccccc2-c2ccccc2CO[C@@H]1CN(C)Cc1ccc(Cl)c(Cl)c1	-0.5	3.4	·	0.4	-3.4	·
CNC(=S)NNC(=O)c1sccc1OCc1ccc(Cl)cc1Cl	-0.3	-2.0	1.9	-0.4	12.7	·
COC(=O)c1c(-c2cccnc2)csc1NC(=O)c1cc(C)on1	28.8*	-0.5	-0.7	-1.1	-2.6	12.1
CC(=O)Nc1ccc(SCC(=O)Nc2ccc3c(c2)OCCO3)cc1	57.6*	5.0	3.9	2.3	0.7	53.6*
COC(=O)C1=C(C)N(Cc2ccc(Br)cc2)C(=S)NC1c1ccccc1 (stereo unspecified)	9.9	-0.2	·	-17.1	-6.6	·
CCN(CC)CCn1c(O)c(N=O)c2ccccc21	-2.5	6.4	-0.3	-0.2	-3.4	·
O=C(O)c1cc(=S)nc[nH]1	38.7*	-4.6	-3.2	15.9	1.9	60.0*
CC(=O)Nc1ccc(SCC(=O)Nc2ccc(Cl)cn2)cc1	28.5*	4.7	5.3	-5.9	4.8	37.1*
C1=C(c2ccc(-c3ccccc3)cc2)Nc2ncnn2C1c1ccco1 (stereo unspecified)	38.6*	4.5	-13.7	-7.5	-11.9	21.8*
CCNc1nc(NCC)n2c(SCC(=O)Nc3ccc(Br)cc3F)nnc2n1	37.4*	-8.1	-6.3	1.1	-4.6	15.5
O=C(CCCc1c[nH]c2ccccc12)Nc1ccc(S(=O)(=O)Nc2ncccn2)cc1	0.7	5.1	-8.5	-1.9	0.9	·
COC(=O)NNC(=O)c1ccc(Cl)cc1Cl	-0.6	1.2	0.8	-15.9	3.4	·
N#CC1=C(N)OC2=C(CC/C2=C\c2ccccc2)C1c1ccccc1 (stereo unspecified)	26.6*	-7.6	-21.0	-0.5	6.1	47.7*
CC(=O)c1cccc(NC(=O)c2c(-c3c(F)cccc3Cl)noc2C)c1	-1.1	-1.0	-2.3	-1.1	-5.5	·
CN1CCC(=NNC(=O)CN(c2ccc([N+](=O)[O-])cc2)S(=O)(=O)c2ccccc2)CC1	4.6	-6.8	-9.0	-16.1	4.8	·
CCN(CC)c1ccc(NS(=O)(=O)c2ccc(-c3ccc(=O)[nH]n3)o2)c(C)c1	42.0*	1.4	14.3	20.4	9.2	2.9
FC(F)(F)C(F)(F)C(F)(F)c1nc2nc(Cl)c(Cl)nc2[nH]1	1.1	-9.4	4.0	-19.7	-4.3	·
CCN(CC)C(=O)CSc1nc2c(sc(=S)n2-c2ccccc2)c(=O)n1Cc1ccco1	24.9*	-1.3	-23.9	5.0	-2.1	20.9
C[n+]1c2n(c3ccccc31)N=C(c1ccc(Cl)cc1)CS2	39.9*	7.1	-4.2	0.4	7.3	17.6
